The source of these data is ChEMBL document CHEMBL4414601 (J Med Chem, 2019).

One series concerns the target Acetylcholinesterase (Homo sapiens, UniProt P22303). The experiment in a line: Inhibition of AChE (unknown origin).
A short description of series [1]: Clearance in rat liver microsomes at 0.5 uM measured up to 45 mins in presence of NADPH by HPLC-MS/MS analysis. The class given is ADME, Microsome.
Series [2] concerns Plasmodium falciparum. The experiment in a line: Antiplasmodial activity against Plasmodium falciparum 3D7A asexual erythrocytic stage assessed as reduction in [3H]hypoxanthine incorporation preincubated for 72 hrs followed by [3H]hypoxanthine addition and measured after 24 hrs by microbeta scintillation counting method. The class given is functional, organism-based.
In series [3] the target is T1, Calcium-dependent protein kinase 1 (Plasmodium falciparum, UniProt P62344). The experiment in a line: Binding affinity to CDPK1 in Plasmodium falciparum 3D7 blood stage extract incubated for 1 hr by kinobeads based pull down assay. Particulars: read-out: Kd(app). The method, boiled down:
(§1)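 Chemoproteomic competition used kinobeads or Sepharose beads derivatized with ligand at 1 mM. Free compound was tested at six concentrations between 0.08 and 20 μM, in two independent experiments. Proteins were SP3-digested, TMT 10-plex labelled and measured by LC-MS/MS. IC50s came from competition curves, and apparent Kd was corrected for protein depletion by the beads.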

The nature of series [4]: Aqueous solubility of compound. The settings on record: buffer.
For series [5], the target named is T2, Beta-2 adrenergic receptor (Homo sapiens, UniProt P07550). The experiment in a line: Antagonist activity at human beta2 adrenoceptor.
The target in series [6] is cGMP-inhibited 3',5'-cyclic phosphodiesterase 3A (Homo sapiens, UniProt Q14432). The experiment in a line: Inhibition of PDE3A (unknown origin).
The next series addresses T3, Casein kinase I (Plasmodium falciparum (isolate 3D7), UniProt Q8IHZ9).
T3 sequence (Q8IHZ9 whole entry): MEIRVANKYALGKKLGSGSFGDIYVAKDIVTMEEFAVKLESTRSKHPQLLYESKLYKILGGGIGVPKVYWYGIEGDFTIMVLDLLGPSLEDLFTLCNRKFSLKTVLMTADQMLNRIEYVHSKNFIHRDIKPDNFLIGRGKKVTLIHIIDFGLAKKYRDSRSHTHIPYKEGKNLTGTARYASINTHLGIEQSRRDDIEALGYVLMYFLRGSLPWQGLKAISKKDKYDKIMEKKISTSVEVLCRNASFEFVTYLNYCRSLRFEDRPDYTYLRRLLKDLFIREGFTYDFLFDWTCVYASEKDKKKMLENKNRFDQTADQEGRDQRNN
The experiment in a line: Binding affinity to CK1 in Plasmodium falciparum 3D7 blood stage extract incubated for 1 hr by kinobeads based pull down assay. Particulars: read-out: Kd(app). The gist of the method:
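Chemoproteomic competition binding: Sepharose beads derivatized at 1 mM with the immobilized ligand (kinobeads prepared likewise). Free compound competed at six concentrations, 0.08–20 μM. Proteins were SP3-digested, TMT 10-plex labelled and quantified by LC-MS/MS on an Orbitrap. IC50 from the competition curve; apparent Kd corrected for protein depletion by the beads. Two independent experiments.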

For series [7], the system named is Plasmodium falciparum. Kind of series: Antiplasmodial activity against Plasmodium falciparum 3D7A asexual erythrocytic stage assessed as reduction in [3H]hypoxanthine incorporation preincubated for 48 hrs followed by [3H]hypoxanthine addition and measured after 24 hrs by microbeta scintillation counting method. The class given is functional, organism-based.
Series [8] is described as follows: Binding affinity to GSK3 in Plasmodium falciparum 3D7 blood stage extract incubated for 1 hr by kinobeads based pull down assay. Particulars: read-out: Kd(app). The method, boiled down:
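The free compound competed over six concentrations from 0.08 to 20 μM. Proteins were digested by a modified SP3 protocol, labelled with TMT 10-plex and quantified by LC-MS/MS. Apparent Kd was derived from IC50 corrected for bead depletion. Two independent experiments were run.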

In series [9] the test system is Plasmodium falciparum. The experiment in a line: Antiplasmodial activity against Plasmodium falciparum 3D7A erythrocytic stage assessed as reduction in [3H]hypoxanthine incorporation preincubated for 24 hrs followed by [3H]hypoxanthine addition and measured after 24 hrs by microbeta scintillation counting method. The class given is functional, organism-based. The gist of the method: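 Nine threefold serial dilutions from 5 μM top concentration. Incubated 24 h at 37 °C under 5% CO2/5% O2/90% N2, then 0.2 μCi [3H]-hypoxanthine per well for another 24 h. Cells harvested on glass fibre filters and counted. Data normalized to compound-free parasitized RBCs; IC50 fitted.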

The target in series [10] is T1, Calcium-dependent protein kinase 1. The experiment in a line: Binding affinity to CDPK1 in Plasmodium falciparum 3D7 blood stage extract incubated for 1 hr in presence of ATP-competitive kinase inhibitor by kinobeads based pull down assay. Particulars: read-out: Kd(app). The gist of the method:
as §1

For series [11], the target named is T4, Calcium-dependent protein kinase 4 (Plasmodium falciparum (isolate 3D7), UniProt Q8IBS5).
T4 sequence (Q8IBS5 whole entry): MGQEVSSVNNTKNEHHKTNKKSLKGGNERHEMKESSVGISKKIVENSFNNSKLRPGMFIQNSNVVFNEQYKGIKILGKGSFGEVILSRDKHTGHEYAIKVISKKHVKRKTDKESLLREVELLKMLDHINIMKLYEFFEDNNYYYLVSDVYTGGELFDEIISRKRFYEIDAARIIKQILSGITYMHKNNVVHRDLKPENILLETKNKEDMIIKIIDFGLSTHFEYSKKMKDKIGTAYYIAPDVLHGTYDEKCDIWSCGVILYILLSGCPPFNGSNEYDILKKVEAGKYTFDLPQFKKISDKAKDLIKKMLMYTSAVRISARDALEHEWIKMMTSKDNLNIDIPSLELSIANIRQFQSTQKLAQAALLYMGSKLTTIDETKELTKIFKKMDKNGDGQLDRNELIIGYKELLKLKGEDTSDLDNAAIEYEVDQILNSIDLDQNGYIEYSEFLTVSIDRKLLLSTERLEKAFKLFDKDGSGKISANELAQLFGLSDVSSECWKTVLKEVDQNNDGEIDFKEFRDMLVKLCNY
Kind of series: Binding affinity to CDPK4 in Plasmodium falciparum 3D7 blood stage extract incubated for 1 hr in presence of ATP-competitive kinase inhibitor by kinobeads based pull down assay. The settings on record: read-out: Kd(app). The gist of the method:
as §1

For series [12], the target named is T2, Beta-2 adrenergic receptor. The experiment in a line: Agonist activity at human beta2 adrenoceptor.
The nature of series [13]: Permeability of compound by PAMPA. (In general: In PAMPA a lipid-coated filter parts donor from acceptor wells.)
A short description of series [14]: Binding affinity to zinc finger (CCCH type) protein in Plasmodium falciparum 3D7 blood stage extract incubated for 1 hr by kinobeads based pull down assay. The settings on record: read-out: Kd(app).
For series [15], the system named is Plasmodium falciparum. The experiment in a line: Antiplasmodial activity against Plasmodium falciparum 3D7A harboring with PKG T618Q mutant asexual erythrocytic stage assessed as reduction in [3H]hypoxanthine incorporation preincubated for 72 hrs followed by [3H]hypoxanthine addition and measured after 24 hrs by microbeta scintillation counting method. In kind it is functional, organism-based.

The nature of series [16]: Lipophilicity, LogD of compound by reverse phase HPLC analysis.

Values after ≈ are worked out from the molar mass of the structure shown. Bounds are passed on as bounds.

T2 sequence (P07550 whole entry): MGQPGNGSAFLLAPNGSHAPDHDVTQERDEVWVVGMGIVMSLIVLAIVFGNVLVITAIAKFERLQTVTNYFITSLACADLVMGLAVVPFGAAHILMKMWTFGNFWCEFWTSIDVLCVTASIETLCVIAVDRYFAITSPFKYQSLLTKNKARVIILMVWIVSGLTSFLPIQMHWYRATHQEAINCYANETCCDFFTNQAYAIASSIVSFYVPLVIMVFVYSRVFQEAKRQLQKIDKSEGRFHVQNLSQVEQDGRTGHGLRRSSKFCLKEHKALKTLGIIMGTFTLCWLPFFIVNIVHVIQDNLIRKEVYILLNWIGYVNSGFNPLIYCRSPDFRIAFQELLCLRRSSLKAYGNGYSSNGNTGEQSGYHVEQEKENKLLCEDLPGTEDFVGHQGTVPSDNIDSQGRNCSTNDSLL
T1 sequence (P62344 whole entry): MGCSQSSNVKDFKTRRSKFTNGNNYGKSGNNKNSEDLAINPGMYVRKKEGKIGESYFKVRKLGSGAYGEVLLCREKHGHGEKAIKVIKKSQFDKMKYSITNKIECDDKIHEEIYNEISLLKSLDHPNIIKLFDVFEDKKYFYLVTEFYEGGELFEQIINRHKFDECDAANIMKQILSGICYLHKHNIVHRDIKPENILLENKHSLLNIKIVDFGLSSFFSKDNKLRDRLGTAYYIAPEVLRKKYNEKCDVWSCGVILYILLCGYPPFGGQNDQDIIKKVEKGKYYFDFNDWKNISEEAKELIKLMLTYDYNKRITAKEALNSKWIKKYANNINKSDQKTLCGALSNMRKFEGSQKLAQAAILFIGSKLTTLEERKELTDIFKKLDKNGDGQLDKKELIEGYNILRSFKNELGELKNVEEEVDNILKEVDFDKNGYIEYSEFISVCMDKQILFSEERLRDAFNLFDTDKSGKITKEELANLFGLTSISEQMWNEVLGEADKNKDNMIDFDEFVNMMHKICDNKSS
cGMP-inhibited 3',5'-cyclic phosphodiesterase 3A, sequence (Q14432 whole entry): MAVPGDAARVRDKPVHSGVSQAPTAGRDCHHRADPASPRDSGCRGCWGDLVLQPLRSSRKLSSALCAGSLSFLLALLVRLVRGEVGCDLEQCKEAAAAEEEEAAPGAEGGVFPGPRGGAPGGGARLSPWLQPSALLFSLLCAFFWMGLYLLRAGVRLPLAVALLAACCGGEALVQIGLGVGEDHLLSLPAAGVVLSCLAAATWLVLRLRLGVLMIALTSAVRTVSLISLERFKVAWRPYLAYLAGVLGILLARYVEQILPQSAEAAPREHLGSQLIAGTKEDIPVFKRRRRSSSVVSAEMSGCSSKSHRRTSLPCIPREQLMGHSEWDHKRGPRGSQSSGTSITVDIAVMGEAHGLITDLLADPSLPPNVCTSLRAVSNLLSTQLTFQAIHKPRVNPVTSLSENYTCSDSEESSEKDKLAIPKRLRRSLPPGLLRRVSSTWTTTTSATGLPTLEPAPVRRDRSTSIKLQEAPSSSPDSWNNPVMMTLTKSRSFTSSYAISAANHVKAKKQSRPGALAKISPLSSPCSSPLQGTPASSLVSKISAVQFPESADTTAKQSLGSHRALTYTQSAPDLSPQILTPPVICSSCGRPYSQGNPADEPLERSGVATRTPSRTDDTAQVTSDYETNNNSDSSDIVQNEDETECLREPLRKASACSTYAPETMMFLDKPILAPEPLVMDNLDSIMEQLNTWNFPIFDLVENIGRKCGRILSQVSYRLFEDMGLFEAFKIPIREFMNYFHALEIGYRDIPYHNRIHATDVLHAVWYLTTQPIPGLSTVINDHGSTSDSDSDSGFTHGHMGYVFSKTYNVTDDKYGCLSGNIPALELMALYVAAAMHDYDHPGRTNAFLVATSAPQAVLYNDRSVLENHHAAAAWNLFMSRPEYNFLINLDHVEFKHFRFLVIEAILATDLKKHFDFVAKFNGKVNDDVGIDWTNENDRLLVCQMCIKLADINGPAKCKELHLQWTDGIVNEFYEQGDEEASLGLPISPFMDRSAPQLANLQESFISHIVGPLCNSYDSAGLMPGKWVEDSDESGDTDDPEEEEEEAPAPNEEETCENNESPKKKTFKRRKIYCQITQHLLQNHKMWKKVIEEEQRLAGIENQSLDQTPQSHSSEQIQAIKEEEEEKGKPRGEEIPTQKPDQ
Acetylcholinesterase, sequence (P22303 whole entry): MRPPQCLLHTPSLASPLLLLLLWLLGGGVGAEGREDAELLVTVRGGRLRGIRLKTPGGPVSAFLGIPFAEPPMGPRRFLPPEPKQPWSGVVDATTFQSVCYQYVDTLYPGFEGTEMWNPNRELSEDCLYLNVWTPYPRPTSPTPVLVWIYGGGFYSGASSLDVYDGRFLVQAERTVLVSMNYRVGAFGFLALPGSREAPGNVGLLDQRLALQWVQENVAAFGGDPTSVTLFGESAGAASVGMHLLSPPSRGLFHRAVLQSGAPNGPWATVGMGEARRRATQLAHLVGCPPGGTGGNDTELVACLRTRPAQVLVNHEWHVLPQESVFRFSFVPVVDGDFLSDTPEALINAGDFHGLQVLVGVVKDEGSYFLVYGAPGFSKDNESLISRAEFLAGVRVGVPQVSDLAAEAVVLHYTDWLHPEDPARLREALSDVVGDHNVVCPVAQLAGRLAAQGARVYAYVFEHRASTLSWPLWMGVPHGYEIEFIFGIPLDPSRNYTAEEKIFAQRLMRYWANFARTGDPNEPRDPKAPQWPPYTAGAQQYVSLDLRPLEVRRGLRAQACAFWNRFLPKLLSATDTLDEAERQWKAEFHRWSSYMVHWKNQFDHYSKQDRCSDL

A word on the IC50: it is the concentration needed to halve the response being measured. The term EC50 denotes the midpoint of the concentration-response curve. The solubility is how much of the substance goes into solution per volume. A lower solubility goes with little dissolved substance. The Papp is a coefficient for how fast a substance crosses the barrier. A higher Papp goes with ready permeation. Broadly, the chromatographic logD is a lipophilicity value derived from retention on a column. Low readings indicate a more hydrophilic compound, high ones a more lipophilic compound. As to `Cc1cc(Nc2nccc(-c3sc(C4CCNCC4)nc3-c3ccc(F)cc3)n2)ccn1`, the IC50 was 400 nM on Acetylcholinesterase, greater than 100000 nM in series [5] and greater than 100000 nM in series [6]. For the same molecule, in series [1], the CLH was found to be 0.87 mL/min/g. The EC50 in the series with Plasmodium falciparum [2] was 90 nM; with Plasmodium falciparum [7], 130 nM; in the series with Plasmodium falciparum [9], 160 nM; in series [12], greater than 100000 nM; in the series on Plasmodium falciparum [15], 120 nM. Besides, the Kd in series [3] was found to be 50 nM; at Casein kinase I, 150 nM; in series [8], 90 nM; in series [10] it was 50 nM; in series [11], 50 nM; in [14] it was 3900 nM. For the same molecule, the solubility in series [4] amounted to 410 µM (≈ 183 µg/mL). In series [13], this molecule came in with a Papp of 21 ×10⁻⁶ cm/s. In series [16], this molecule had a chromatographic logD of 2.54.
